Consider 15 compounds from ChEMBL document CHEMBL3351655, “Scaffold decoration at positions 5 and 8 of 1,2,4-triazolo[1,5-c]pyrimidines to explore the antagonist profiling on adenosine receptors: a preliminary structure-activity relationship study” (J Med Chem, 2014).

Experiment [1] deals with Adenosine receptors; A1 & A3 (Homo sapiens) (UniProt P30542+P0DMS8). Kind of experiment: Selectivity ratio of Ki for human adenosine A1 receptor expressed in CHO cells to Ki for human adenosine A3 receptor expressed in CHO cells. The class given is cell-based.
The subject of experiment [2] is CHO. The experiment can be described thus: Selectivity ratio of Ki for human adenosine A2A receptor expressed in CHO cells to Ki for human adenosine A3 receptor expressed in CHO cells. It counts as cell-based.
In experiment [3] the test system is CHO. The experiment can be described thus: Selectivity ratio of Ki for human adenosine A1 receptor expressed in CHO cells to Ki for human adenosine A2A receptor expressed in CHO cells. It counts as cell-based.
Another experiment concerns the target T1, Adenosine receptor A1 (Homo sapiens, UniProt P30542).
T1 sequence (P30542 whole entry): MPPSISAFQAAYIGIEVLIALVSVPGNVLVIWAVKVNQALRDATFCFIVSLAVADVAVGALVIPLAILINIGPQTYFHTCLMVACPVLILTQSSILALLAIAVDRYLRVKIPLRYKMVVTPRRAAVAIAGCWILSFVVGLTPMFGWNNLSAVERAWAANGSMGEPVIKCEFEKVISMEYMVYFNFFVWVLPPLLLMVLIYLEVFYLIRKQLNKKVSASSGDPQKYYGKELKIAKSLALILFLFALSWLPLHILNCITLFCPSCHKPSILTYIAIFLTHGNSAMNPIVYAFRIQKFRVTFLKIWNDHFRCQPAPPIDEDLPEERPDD
Kind of experiment: Displacement of [3H]CCPA from human adenosine A1 receptor expressed in CHO cells. The class given is cell-based. The gist of the method:
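Stably transfected CHO cells were homogenised and spun at 1000g to remove nuclei and fragments. Membranes were then pelleted at 100 000g, resuspended in binding buffer, frozen in liquid nitrogen and stored. Radioligand was [³H]CCPA, with nonspecific binding defined by 1 mM theophylline.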

The next experiment concerns the target Adenosine receptor A2a (Homo sapiens, UniProt P29274). Kind of experiment: Displacement of [3H]NECA from human adenosine A2A receptor expressed in CHO cells. The class given is cell-based. In general terms: Loss of bound radioactivity is the signal in a displacement assay; it reports binding, not function.
In the next experiment the target is T2, Adenosine receptor A3 (Homo sapiens, UniProt P0DMS8).
T2 sequence (P0DMS8 whole entry): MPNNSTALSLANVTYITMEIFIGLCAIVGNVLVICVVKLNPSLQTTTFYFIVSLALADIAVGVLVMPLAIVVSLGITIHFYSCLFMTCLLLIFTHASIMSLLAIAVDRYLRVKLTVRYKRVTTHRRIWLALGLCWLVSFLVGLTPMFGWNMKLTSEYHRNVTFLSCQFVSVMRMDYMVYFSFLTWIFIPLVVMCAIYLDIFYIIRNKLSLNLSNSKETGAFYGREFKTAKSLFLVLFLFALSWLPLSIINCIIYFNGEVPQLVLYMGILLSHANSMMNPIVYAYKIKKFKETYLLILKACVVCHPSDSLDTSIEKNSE
Kind of experiment: Displacement of [3H]NECA from human adenosine A3 receptor expressed in CHO cells. The class given is cell-based. In outline:
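Radioligand [³H]NECA was used on membranes from stably transfected CHO cells, prepared by a 1000g clearing spin then pelleting at 100 000g. Pellets were resuspended in binding buffer, frozen in liquid nitrogen and stored. Nonspecific binding was defined with 100 μM R-PIA.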

For a further experiment, the target named is T3, Adenosine receptor A2b (Homo sapiens, UniProt P29275).
T3 sequence (P29275 whole entry): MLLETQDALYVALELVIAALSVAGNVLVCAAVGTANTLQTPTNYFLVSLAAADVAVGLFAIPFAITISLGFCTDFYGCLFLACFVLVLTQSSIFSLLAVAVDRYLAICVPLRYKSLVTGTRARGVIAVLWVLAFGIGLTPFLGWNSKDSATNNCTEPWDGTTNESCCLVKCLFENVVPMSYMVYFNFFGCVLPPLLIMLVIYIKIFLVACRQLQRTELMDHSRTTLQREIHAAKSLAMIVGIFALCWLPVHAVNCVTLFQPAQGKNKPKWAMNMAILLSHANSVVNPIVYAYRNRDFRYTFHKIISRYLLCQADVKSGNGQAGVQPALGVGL
The experiment can be described thus: Antagonist activity at human adenosine A2B receptor expressed in CHO cells assessed as inhibition of NECA-stimulated adenylyl cyclase activity. The class given is functional, cell-based. In outline: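 Membranes from stably transfected CHO cells, made with a single high-speed centrifugation of the homogenate. Incubated 20 min with about 150 000 cpm [α-³²P]ATP, in a mixture without EGTA and NaCl. IC50 for concentration-dependent inhibition of NECA-stimulated adenylyl cyclase was fitted with the Hill equation and converted to Ki by Cheng–Prusoff.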

Chain of Adenosine receptor A2a (P29274 whole entry): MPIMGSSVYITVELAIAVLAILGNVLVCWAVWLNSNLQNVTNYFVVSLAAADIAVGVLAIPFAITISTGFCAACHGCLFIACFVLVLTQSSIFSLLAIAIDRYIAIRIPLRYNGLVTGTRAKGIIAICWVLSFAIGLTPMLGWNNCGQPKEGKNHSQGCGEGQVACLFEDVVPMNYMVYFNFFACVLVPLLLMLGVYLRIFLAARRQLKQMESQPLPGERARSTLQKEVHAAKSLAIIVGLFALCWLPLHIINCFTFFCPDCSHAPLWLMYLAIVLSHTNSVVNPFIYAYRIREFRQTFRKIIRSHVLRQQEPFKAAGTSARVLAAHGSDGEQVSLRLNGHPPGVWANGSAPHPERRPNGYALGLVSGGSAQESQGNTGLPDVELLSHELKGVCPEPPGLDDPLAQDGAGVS

Usually Ki stands for a dissociation constant, usually derived from enzyme kinetics or from competition with a known ligand. For `CCOC(=O)c1cnc(NCc2ccc(-c3ccccc3)cc2)n2nc(-c3ccco3)nc12`, the Ratio Ki in experiment [1] turned out to be 1.02; with CHO [2] it was 0.21; with CHO [3], 4.76. In addition, the Ki on Adenosine receptor A1 is 890 nM; at Adenosine receptor A2a, 187 nM; on Adenosine receptor A3 it was 875 nM; on Adenosine receptor A2b, > 30000 nM.
In the case of `CCOC(=O)c1cnc(NC(C)C)n2nc(-c3ccco3)nc12`, the figures for the Ratio Ki (in experiment [1]; with CHO [2]; with CHO [3]) were 4.23, 10.9 and 0.39, respectively. The Ki came to 40 nM at Adenosine receptor A1, 103 nM on Adenosine receptor A2a, 9.46 nM at Adenosine receptor A3 and 10000 nM at Adenosine receptor A2b.
In the case of `CCOC(=O)c1cnc(NC(=O)Nc2ccccc2)n2nc(-c3ccco3)nc12`, the Ratio Ki was determined as 0.9 in experiment [1], 0.01 in the experiment with CHO [2] and 66.8 with CHO [3]. Further, the Ki on Adenosine receptor A1 was found to be 322 nM; at Adenosine receptor A2a, 4.82 nM; at Adenosine receptor A3 it was 357 nM; at Adenosine receptor A2b, 1900 nM.
For `CCOC(=O)c1cnc(NCc2ccc(C(F)(F)F)cc2)n2nc(-c3ccco3)nc12`, the Ratio Ki in experiment [1] stood at 4.92; with CHO [2] it was 0.65; in the experiment with CHO [3] it was 7.61. Further, the Ki on Adenosine receptor A1 is 1590 nM; on Adenosine receptor A2a, 209 nM; on Adenosine receptor A3, 323 nM; at Adenosine receptor A2b it was 2040 nM.
As for `CCOC(=O)c1cnc(SC)n2nc(-c3ccco3)nc12`, the Ratio Ki in experiment [1] came out at 2.17; in the experiment on CHO [2], 3.6; in the experiment on CHO [3] it was 0.6. Moreover, the Ki at Adenosine receptor A1 was 5720 nM; on Adenosine receptor A2a, 9500 nM; on Adenosine receptor A3 it was 2640 nM; on Adenosine receptor A2b, > 30000 nM.
For the compound `CCCCCNc1ncc(C(=O)O)c2nc(-c3ccco3)nn12`, the Ratio Ki was 0.39 in experiment [1], 1.02 in the experiment with CHO [2] and 0.39 with CHO [3]. In addition, the Ki on Adenosine receptor A1 was 10400 nM; on Adenosine receptor A2a it was 26900 nM; at Adenosine receptor A3, 26300 nM; on Adenosine receptor A2b, > 10000 nM.
As for `CCOC(=O)c1cnc(NC(c2ccccc2)c2ccccc2)n2nc(-c3ccco3)nc12`, the results for the Ratio Ki (in experiment [1]; with CHO [2]; in the experiment on CHO [3]) were 2.81, 1.14 and 2.45, respectively. Also, the Ki on Adenosine receptor A1 was 943 nM; at Adenosine receptor A2a, 385 nM; at Adenosine receptor A3 it was 336 nM; at Adenosine receptor A2b it was > 30000 nM.
Take `CCOC(=O)c1cnc(NC2CC2)n2nc(-c3ccco3)nc12`: the Ratio Ki in experiment [1] was 6.38; in the experiment on CHO [2], 3.93; in the experiment on CHO [3] it was 1.62. The Ki at Adenosine receptor A1 turned out to be 60.7 nM; at Adenosine receptor A2a it was 37.4 nM; at Adenosine receptor A3, 9.52 nM; on Adenosine receptor A2b, 2260 nM.
Consider `COc1ccc(CNc2ncc(C(=O)O)c3nc(-c4ccco4)nn23)cc1`, for which the Ratio Ki was 1.04 in experiment [1], 2.25 in the experiment on CHO [2] and 0.46 in the experiment with CHO [3]. The Ki on Adenosine receptor A1 is 5760 nM; on Adenosine receptor A2a, 12400 nM; at Adenosine receptor A3 it was 5520 nM; on Adenosine receptor A2b, > 30000 nM.
As for `CCOC(=O)c1cnc(NCC(C)C)n2nc(-c3ccco3)nc12`, the Ratio Ki in experiment [1] came out at 1.87; in the experiment on CHO [2], 1.82; in the experiment with CHO [3], 1.03. Also, the Ki at Adenosine receptor A1 amounted to 45.6 nM; on Adenosine receptor A2a, 44.4 nM; on Adenosine receptor A3 it was 24.4 nM; on Adenosine receptor A2b it was 7150 nM.
Take `CNC(=O)c1cnc(NCc2ccc(OC)c(OC)c2)n2nc(-c3ccco3)nc12`: the Ratio Ki was determined as 1.52 in experiment [1], 0.09 in the experiment with CHO [2] and 16.6 with CHO [3]. Besides, the Ki on Adenosine receptor A1 turned out to be 428 nM; at Adenosine receptor A2a, 25.8 nM; on Adenosine receptor A3 it was 282 nM; on Adenosine receptor A2b, 2490 nM.
For the compound `COc1ccc(CNc2ncc(C(=O)NCCc3ccccc3)c3nc(-c4ccco4)nn23)cc1OC`, the Ratio Ki amounted to 4.39 in experiment [1], 0.74 with CHO [2] and 5.9 with CHO [3]. In addition, the Ki on Adenosine receptor A1 was 385 nM; at Adenosine receptor A2a it was 65.2 nM; at Adenosine receptor A3 it was 87.7 nM; on Adenosine receptor A2b, > 30000 nM.
With `O=C(O)c1cnc(NCc2ccc(-c3ccccc3)cc2)n2nc(-c3ccco3)nc12`, the Ratio Ki in experiment [1] was 1.06; in the experiment with CHO [2], > 3.53; in the experiment on CHO [3] it was < 0.3. In addition, the Ki on Adenosine receptor A1 was 30100 nM; at Adenosine receptor A2a, > 100000 nM; on Adenosine receptor A3, 28300 nM; at Adenosine receptor A2b, > 30000 nM.
For the compound `CCOC(=O)c1cnc(NCc2ccc(F)cc2)n2nc(-c3ccco3)nc12`, the values for the Ratio Ki (in experiment [1]; in the experiment on CHO [2]; in the experiment on CHO [3]) were 20.1, 0.85 and 23.7, respectively. For the same compound, the Ki was 932 nM at Adenosine receptor A1, 39.3 nM at Adenosine receptor A2a, 46.3 nM on Adenosine receptor A3 and 1970 nM on Adenosine receptor A2b.
As to `O=C(O)c1cnc(NCc2ccccc2)n2nc(-c3ccco3)nc12`, the Ratio Ki in experiment [1] amounted to 2.28; in the experiment with CHO [2], 1.64; in the experiment on CHO [3], 1.39. The inhibition constant Ki on Adenosine receptor A1 is 5090 nM; at Adenosine receptor A2a it was 3660 nM; at Adenosine receptor A3, 2230 nM; on Adenosine receptor A2b it was > 10000 nM.
